The values below come from ChEMBL document CHEMBL4038304, “Chiral Indolylarylsulfone Non-Nucleoside Reverse Transcriptase Inhibitors as New Potent and Broad Spectrum Anti-HIV-1 Agents” (J Med Chem, 2017).

Series [1] can be described thus: Cytotoxicity against human MT4 cells assessed as cell viability by MTT assay. The series is classed as cell-based. Put shortly:
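Uninfected MT-4 cells scored for viability by MTT. […] Values are means of two to three independent experiments, each run in triplicate.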
On the technique in general: Tetrazolium assays rely on reduction of a dye to a coloured formazan, in cell work by metabolically active cells.

Series [2] relates to Human immunodeficiency virus 1. The series is described as follows: Antiviral activity against HIV1 NL4-3 infected in human […] cells assessed as protection against virus-induced cytopathic effect measured on day 5 post infection by MTT assay. The conditions noted are these: Human immunodeficiency virus 1, NL4-3, 120 h. The series is classed as functional, cell-based. In a few lines: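 Values are means of two to three independent experiments, each run in triplicate. The lowest detectable concentration is reported where activity fell below the assay limit.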
Background: Protection from cytopathic effect is a common read-out in antiviral testing.

The nature of series [3]: Selectivity index, ratio of CC50 for human MT4 cells to EC50 for HIV1 NL4-3 infected in human MT4 cells. The series is classed as toxicity, cell-based. As to conditions: read-out: Ratio CC50/EC50. Put shortly: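 SI computed as CC50/EC50, using the MTT-based CC50 in uninfected MT-4 cells and the MTT-based EC50 against HIV-1 NL4-3-induced cell death in MT-4 cells. Experiments were run in triplicate, two to three times.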

Series [4] deals with Human immunodeficiency virus 1. The experiment in a line: Antiviral activity against HIV1 harboring reverse transcriptase K103N mutant infected in human […] cells assessed as protection against virus-induced cytopathic effect measured on day 5 post infection by MTT assay. The series is classed as functional, cell-based. The conditions noted are these: Human immunodeficiency virus 1, 120 h.

In series [5] the test system is Human immunodeficiency virus 1. The series is described as follows: Antiviral activity against HIV1 harboring reverse transcriptase Y181C mutant infected in human […] cells assessed as protection against virus-induced cytopathic effect measured on day 5 post infection by MTT assay. The conditions noted are these: Human immunodeficiency virus 1, 120 h. The series is classed as functional, cell-based.

Series [6] concerns Human immunodeficiency virus 1. The experiment in a line: Antiviral activity against HIV1 harboring reverse transcriptase Y188L mutant infected in human […] cells assessed as protection against virus-induced cytopathic effect measured on day 5 post infection by MTT assay. The series is classed as functional, cell-based. As to conditions: Human immunodeficiency virus 1, 120 h.

Series [7] deals with Human immunodeficiency virus 1. The experiment in a line: Antiviral activity against HIV1 harboring reverse transcriptase K103N /[…] double mutant infected in human […] cells assessed as protection against virus-induced cytopathic effect measured on day 5 post infection by MTT assay. The series is classed as functional, cell-based. The conditions noted are these: Human immunodeficiency virus 1, 120 h.

The test system of series [8] is Human immunodeficiency virus 1. The experiment in a line: Ratio of EC50 for HIV-1 harboring reverse transcriptase K103N mutant infected in human MT4 cells to EC50 for HIV1 NL4-3 infected in human MT4 cells. The series is classed as functional. Put shortly: (§1)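 Fold change calculated as EC50 against the stated resistant mutant HIV-1 strain divided by EC50 against wild-type NL4-3. Both EC50s come from MTT read-out of virus-induced death in MT-4 cells, mean of two to three independent experiments each in triplicate.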

Series [9] deals with Human immunodeficiency virus 1. The experiment in a line: Ratio of EC50 for HIV-1 harboring reverse transcriptase Y181C mutant infected in human MT4 cells to EC50 for HIV1 NL4-3 infected in human MT4 cells. The series is classed as functional. Put shortly: as §1
For series [10], the system named is Human immunodeficiency virus 1. The series is described as follows: Ratio of EC50 for HIV-1 harboring reverse transcriptase Y188L mutant infected in human MT4 cells to EC50 for HIV1 NL4-3 infected in human MT4 cells. The series is classed as functional. In a few lines:
as §1

The test system of series [11] is Human immunodeficiency virus 1. The series is described as follows: Ratio of EC50 for HIV-1 harboring reverse transcriptase K103N/[…] double mutant infected in human MT4 cells to EC50 for HIV1 NL4-3 infected in human MT4 cells. The series is classed as functional. In a few lines:
as §1

Series [12] is described as follows: Inhibition of HIV1 reverse transcriptase p66 K103N/[…] double mutant associated RNA dependent DNA polymerase activity expressed in Escherichia coli assessed as reduction in [3H]dTTP incorporation using poly(rA)/oligo(dT) as template/primer by scintillation counting analysis. Details: species or system Human immunodeficiency virus 1.

The CC50 is the concentration at which the toxic effect on the cells reaches its halfway point. As usually defined, the EC50 is the concentration that produces a half-maximal response. In general, IC50 refers to the concentration needed to halve the response being measured.

On to `Cc1cc(C)cc(S(=O)(=O)c2c(C(=O)NC(C)C(=O)NC(C)c3ccccc3)[nH]c3ccc(Cl)cc23)c1` (racemic), for which the CC50 in series [1] amounted to 21700 nM. The 50% effective concentration (EC50) in [2] came out at 0.6 nM; in series [4], 1.9 nM; in [5], 167 nM; in series [6], 3790 nM; in series [7], 24900 nM. Besides, in series [3], the selectivity ratio was above 36900. The “Ratio EC50” value is 3.2 in series [8], 283 in series [9], 6427 in [10] and 42149 in series [11].
For the compound `Cc1cc(C)cc(S(=O)(=O)c2c(C(=O)NCC(=O)NC(C)c3ccccc3)[nH]c3ccc(Cl)cc23)c1` (racemic), the CC50 in series [1] worked out at 29400 nM. In addition, the 50% effective concentration (EC50) in series [2] was 0.6 nM; in [4] it was 210 nM; in series [5], 76 nM; in [6], 1620 nM; in [7], above 29400 nM. For the same compound, the selectivity ratio in series [3] was above 49000. Moreover, the “Ratio EC50” value in [8] is given as 350; in [9] it was 127; in [10], 2703; in [11], above 48978.
In the case of `Cc1cc(C)cc(S(=O)(=O)c2c(C(=O)NCC(=O)NCCc3cccs3)[nH]c3ccc(Cl)cc23)c1`, the 50% cytotoxic concentration (CC50) in series [1] was determined as 35700 nM. Also, the half-maximal effective concentration (EC50) is 3.8 nM in series [2]; 1340 nM in series [4]; 321 nM in [5]; above 3580 nM in [6]; above 3580 nM in [7]. Besides, the selectivity ratio in [3] is 9480. Further, the “Ratio EC50” value in series [8] was 352; in series [9] it was 84; in series [10] it was above 941; in series [11], above 941.
As for `Cc1cc(C)cc(S(=O)(=O)c2c(C(=O)NC(C)C(=O)NC(C)c3ccccc3F)[nH]c3ccc(Cl)cc23)c1` (racemic), in [1], the CC50 turned out to be 15200 nM. Moreover, the EC50 is 0.6 nM in series [2]; 36 nM in series [4]; 108 nM in series [5]; above 15200 nM in series [6]; 6470 nM in series [7]. Besides, in series [3], the selectivity ratio is above 25400. The Ratio EC50 in series [8] was 60; in series [9], 180; in series [10], above 25387; in series [11], 10790.
In the case of `Cc1cc(C)cc(S(=O)(=O)c2c(C(=O)NC(C)C(=O)NCc3ccco3)[nH]c3ccc(Cl)cc23)c1` (racemic), in [1], the half-maximal cytotoxic concentration (CC50) was determined as 24200 nM. For the same compound, the EC50 in series [2] came out at 0.6 nM; in series [4] it was 1.9 nM; in series [5] it was 27 nM; in series [6], 2430 nM; in [7], 4510 nM. For the same compound, the selectivity ratio in [3] is above 40400. Further, the “Ratio EC50” value in series [8] was 3; in series [9] it was 45; in series [10] it was 4053; in [11] it was above 7521.
With `Cc1cc(C)cc(S(=O)(=O)c2c(C(=O)NC(C)C(=O)NC(C)c3ccncc3)[nH]c3ccc(Cl)cc23)c1` (racemic), in [1], the CC50 was 21900 nM. Besides, the EC50 in series [2] is 0.6 nM; in series [4] it was 7.4 nM; in [5], 167 nM; in [6], 12900 nM; in [7], above 36500 nM. In addition, the selectivity ratio in series [3] was above 36500. Besides, the “Ratio EC50” value in series [8] was 12; in [9], 278; in series [10], 21488; in series [11] it was above 60805.
For `Cc1cc(C)cc(S(=O)(=O)c2c(C(=O)NC(C)c3ccco3)[nH]c3ccc(Cl)cc23)c1` (racemic), the CC50 in series [1] was above 54700 nM. For the same compound, the half-maximal effective concentration (EC50) was 0.7 nM in series [2]; 109 nM in [4]; 22 nM in [5]; 350 nM in [6]; 12000 nM in series [7]. The selectivity ratio in [3] is above 78200. In addition, the “Ratio EC50” value was 155 in series [8], 31 in series [9], 500 in [10] and 17195 in series [11].
With `Cc1cc(C)cc(S(=O)(=O)c2c(C(=O)NCC(=O)NCCn3c(C)cnc3[N+](=O)[O-])[nH]c3ccc(Cl)cc23)c1`, the CC50 in [1] was found to be 24500 nM. For the same compound, the EC50 in series [2] amounted to 0.2 nM; in series [4], 279 nM; in series [5], 17 nM; in series [6], 2320 nM; in series [7], 4680 nM. Further, the selectivity ratio in series [3] turned out to be 144000. Also, the “Ratio EC50” value in series [8] amounted to 1395; in series [9], 85; in [10] it was 11605; in series [11], 23285.
`Cc1cc(C)cc(S(=O)(=O)c2c(C(=O)NC(C)c3ccccc3F)[nH]c3ccc(Cl)cc23)c1` (racemic): the CC50 in series [1] was above 51500 nM. For the same compound, the half-maximal effective concentration (EC50) in series [2] was determined as 0.7 nM; in [4], 0.7 nM; in series [5] it was 103 nM; in series [6], 969 nM; in series [7], 3960 nM. Further, the selectivity ratio in series [3] is above 73600. Further, the “Ratio EC50” value is 1 in [8], above 147 in [9], above 1384 in series [10] and above 5656 in [11].
Consider `Cc1cc(C)cc(S(=O)(=O)c2c(C(=O)NC(C)C(=O)NCc3ccncn3)[nH]c3ccc(Cl)cc23)c1` (racemic), for which the 50% cytotoxic concentration (CC50) in series [1] is 28100 nM. The EC50 in series [2] was found to be 0.6 nM; in series [4], 0.6 nM; in series [5] it was 0.6 nM; in series [6], 760 nM; in series [7] it was 798 nM. In series [3], the selectivity ratio is above 46800. The “Ratio EC50” value in [8] is given as 1; in series [9], 1; in [10] it was above 1267; in series [11] it was above 1330.
Consider `Cc1cc(C)cc(S(=O)(=O)c2c(C(=O)NCC(=O)NCc3ccccc3F)[nH]c3ccc(Cl)cc23)c1`, for which the CC50 in [1] was above 47300 nM. Besides, the EC50 was 0.6 nM in [2]; 1330 nM in series [4]; 1.3 nM in [5]; 6160 nM in [6]; above 47300 nM in [7]. Also, the selectivity ratio in series [3] is above 78900. The “Ratio EC50” value in [8] is recorded as 1894; in series [9] it was 1.9; in [10], 10258; in [11], above 72248.
With `Cc1cc(C)cc(S(=O)(=O)c2c(C(=O)NCC(=O)NC(C)c3ccncc3)[nH]c3ccc(Cl)cc23)c1` (racemic), the CC50 in [1] was found to be 47000 nM. Further, the EC50 in series [2] was determined as 0.6 nM; in series [4], 38 nM; in series [5] it was 0.6 nM; in series [6], 610 nM; in [7], 13300 nM. For the same compound, the selectivity ratio in [3] was above 78400. Also, the “Ratio EC50” value in series [8] is given as 64; in series [9] it was 1; in [10] it was 1017; in series [11], 22227.
Turning to `Cc1cc(C#N)cc(C)c1Oc1nc(Nc2ccc(C#N)cc2)nc(N)c1Br` [ETRAVIRINE], the cytotoxic concentration (CC50) in [1] was above 23000 nM. Also, the EC50 in series [2] is 16.1 nM; in [4] it was 0.7 nM; in series [5], 18 nM; in series [7], 4.6 nM. Besides, the IC50 in series [12] was 97 nM.
